Measured values published in ChEMBL document CHEMBL5036380, “New Highly Potent NLRP3 Inhibitors: Furanochalcone Velutone F Analogues” (ACS Med Chem Lett, 2022).
Active and inactive are the calls of the source. No cut-off for these calls is given here.

How the values were obtained:
[1] = tested on: THP-1; assay: Antiinflammatory activity in human THP-1 cells assessed as inhibition of LPS/nigericin-induced IL-1beta secretion in LPS stimulation followed by pretreatment for 40 min before induced with nigericin for 40 min measured by western blot analysis; type: functional, cell-based; settings: time 80.0 min
Procedure, shortened: (§1)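 PMA-differentiated THP-1 cells were primed with LPS, exposed to graded compound doses for 40 min, then given nigericin for 40 min. Supernatants were immunoblotted for IL-1β and caspase-1. Cell extracts were immunoblotted for NLRP3, pro-IL-1β and pro-caspase-1.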

[2] = tested on: THP-1; assay: Cytotoxicity against human THP-1 cells assessed as reduction in cell viability at 0.05 to 6.4 uM measured after 90 mins by CCK8 assay; type: cell-based; settings: thp-1, 1.5 h, dose 0.05-6.4 µM
Procedure, shortened: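 THP-1 cells preincubated with compound (0.05–6.4 μM) for 1.5 h; viability read by CCK8 assay.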

[3] = tested on: THP-1; assay: Antiinflammatory activity in human THP-1 cells assessed as blockade of caspase 1 p20 in LPS stimulation followed by pretreatment for 40 min before induced with nigericin for 40 min measured by western blot analysis; type: functional, cell-based; settings: time 80.0 min; procedure, shortened: as §1
[4] = biological target: NACHT, LRR and PYD domains-containing protein 3 (Homo sapiens) (UniProt Q96P20); assay: Inhibition of NLRP3 inflammasome activation in LPS/nigericin-treated human THP-1 cells assessed as blockade of […] caspase 1 p20 in LPS stimulation followed by pretreatment for 40 min before induced with nigericin for 40 min measured by western blot analysis; type: cell-based; settings: time 80.0 min; procedure, shortened: as §1
NACHT, LRR and PYD domains-containing protein 3 (Homo sapiens), sequence (Q96P20 whole entry, the tested form may be a part): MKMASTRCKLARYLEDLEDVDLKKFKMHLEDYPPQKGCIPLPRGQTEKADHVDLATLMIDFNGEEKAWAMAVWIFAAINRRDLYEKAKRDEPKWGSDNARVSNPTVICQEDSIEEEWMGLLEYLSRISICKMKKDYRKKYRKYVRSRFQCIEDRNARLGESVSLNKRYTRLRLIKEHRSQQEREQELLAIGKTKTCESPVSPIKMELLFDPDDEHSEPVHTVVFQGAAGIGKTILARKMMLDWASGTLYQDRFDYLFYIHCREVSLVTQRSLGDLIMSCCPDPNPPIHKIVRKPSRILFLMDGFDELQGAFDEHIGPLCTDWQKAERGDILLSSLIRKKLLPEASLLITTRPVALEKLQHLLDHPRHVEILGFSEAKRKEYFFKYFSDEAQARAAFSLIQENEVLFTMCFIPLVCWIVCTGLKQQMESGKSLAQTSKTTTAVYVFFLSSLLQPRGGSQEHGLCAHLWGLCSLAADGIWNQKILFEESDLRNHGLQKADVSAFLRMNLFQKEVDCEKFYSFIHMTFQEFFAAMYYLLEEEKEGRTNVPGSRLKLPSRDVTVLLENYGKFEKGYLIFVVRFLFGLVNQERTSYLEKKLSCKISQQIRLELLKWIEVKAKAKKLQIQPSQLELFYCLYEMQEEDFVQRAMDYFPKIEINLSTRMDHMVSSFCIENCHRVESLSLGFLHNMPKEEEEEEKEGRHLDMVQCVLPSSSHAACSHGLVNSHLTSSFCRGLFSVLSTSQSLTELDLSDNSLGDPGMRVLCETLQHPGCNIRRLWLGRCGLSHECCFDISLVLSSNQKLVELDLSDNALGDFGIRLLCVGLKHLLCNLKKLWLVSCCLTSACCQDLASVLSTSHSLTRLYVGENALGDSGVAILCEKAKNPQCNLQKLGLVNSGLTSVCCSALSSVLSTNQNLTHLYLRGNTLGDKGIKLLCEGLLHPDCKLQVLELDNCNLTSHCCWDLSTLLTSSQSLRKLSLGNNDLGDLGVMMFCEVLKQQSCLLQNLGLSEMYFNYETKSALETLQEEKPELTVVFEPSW

[5] = biological target: NACHT, LRR and PYD domains-containing protein 3 (Homo sapiens) (UniProt Q96P20); assay: Inhibition of NLRP3 inflammasome activation in LPS/nigericin-treated human THP-1 cells assessed as LPS-induced IL-1beta secretion in LPS stimulation followed by pretreatment for 40 min before induced with nigericin for 40 min measured by western blot analysis; type: cell-based; settings: time 80.0 min; procedure, shortened: as §1
[6] = biological target: NLR family CARD domain-containing protein 4 (Homo sapiens) (UniProt Q9NPP4); assay: Inhibition of NLRC4 inflammasome activation in LPS-induced human THP-1 cells at 1 uM for 40 mins followed by flagellin stimulation for 6 h by ELISA; type: cell-based; settings: time 400.0 min
NLR family CARD domain-containing protein 4 (Homo sapiens), sequence (Q9NPP4 whole entry, the tested form may be a part): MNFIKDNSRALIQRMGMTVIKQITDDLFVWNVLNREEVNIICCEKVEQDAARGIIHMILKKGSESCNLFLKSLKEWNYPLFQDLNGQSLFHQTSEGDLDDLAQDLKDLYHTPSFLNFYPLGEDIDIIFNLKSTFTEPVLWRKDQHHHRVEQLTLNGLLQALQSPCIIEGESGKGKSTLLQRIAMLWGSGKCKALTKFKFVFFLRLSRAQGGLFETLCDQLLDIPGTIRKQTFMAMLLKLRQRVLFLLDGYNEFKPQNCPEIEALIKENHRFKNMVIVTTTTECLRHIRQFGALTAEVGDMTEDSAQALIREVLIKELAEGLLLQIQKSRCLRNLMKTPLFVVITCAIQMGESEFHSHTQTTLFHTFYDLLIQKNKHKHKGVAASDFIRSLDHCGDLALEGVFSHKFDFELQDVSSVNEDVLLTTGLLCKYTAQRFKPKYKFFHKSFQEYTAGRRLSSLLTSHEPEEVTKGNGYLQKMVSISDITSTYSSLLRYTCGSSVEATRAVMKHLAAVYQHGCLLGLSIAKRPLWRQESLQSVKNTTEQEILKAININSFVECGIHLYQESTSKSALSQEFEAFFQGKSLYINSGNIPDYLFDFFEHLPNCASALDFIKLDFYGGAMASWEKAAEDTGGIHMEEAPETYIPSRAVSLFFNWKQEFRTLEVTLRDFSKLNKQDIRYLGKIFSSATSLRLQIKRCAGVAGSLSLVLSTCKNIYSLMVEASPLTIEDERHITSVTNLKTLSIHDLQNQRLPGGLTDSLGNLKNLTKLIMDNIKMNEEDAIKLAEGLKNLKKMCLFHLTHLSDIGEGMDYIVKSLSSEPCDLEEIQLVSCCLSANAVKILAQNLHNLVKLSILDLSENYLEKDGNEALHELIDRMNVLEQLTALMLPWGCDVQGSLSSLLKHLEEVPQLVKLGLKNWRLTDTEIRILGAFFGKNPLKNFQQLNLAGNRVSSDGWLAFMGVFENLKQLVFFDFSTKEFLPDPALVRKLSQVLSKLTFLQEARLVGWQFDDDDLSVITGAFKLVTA

[7] = biological target: NLR family CARD domain-containing protein 4 (Homo sapiens) (UniProt Q9NPP4); assay: Inhibition of NLRC4 inflammasome activation in LPS-induced human THP-1 cells at 3 to 5uM for 40 mins followed by flagellin stimulation for 6 h by ELISA; type: cell-based
[8] = biological target: T1, Interferon-inducible protein AIM2 (Homo sapiens) (UniProt O14862); assay: Inhibition of AIM2 inflammasome activation in LPS-induced human THP-1 cells at 3 to 5uM for 40 mins followed by […] stimulation for 6 h by ELISA; type: cell-based
T1 sequence (whole entry): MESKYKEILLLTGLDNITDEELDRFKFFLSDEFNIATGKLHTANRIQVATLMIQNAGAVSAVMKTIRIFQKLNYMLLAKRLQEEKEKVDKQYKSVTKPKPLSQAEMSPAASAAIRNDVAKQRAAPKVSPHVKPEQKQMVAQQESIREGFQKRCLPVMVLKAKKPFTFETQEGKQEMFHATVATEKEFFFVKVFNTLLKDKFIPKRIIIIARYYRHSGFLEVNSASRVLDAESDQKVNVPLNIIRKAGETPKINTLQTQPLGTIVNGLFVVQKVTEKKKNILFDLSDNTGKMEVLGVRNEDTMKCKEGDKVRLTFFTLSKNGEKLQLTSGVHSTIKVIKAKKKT

[9] = tested on: THP-1; assay: Effect on TNFalpha expression in LPS-stimulated human THP-1 cells at 1 uM preincubated for 40 mins followed by LPS addition and measured after 3 hrs by Western blot analysis; type: functional, cell-based; settings: time 220.0 min
Procedure, shortened: (§2)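 THP-1 cells were given compound for 40 min, then primed with LPS for 3 h. Medium supernatant was analysed for TNF-α. Cell extracts were immunoblotted for pro-IL-1β and NLRP3.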

[10] = tested on: THP-1; assay: Effect on NLRP3 expression in LPS-stimulated human THP-1 cells preincubated for 40 mins followed by LPS addition and measured after 3 hrs by Western blot analysis; type: functional, cell-based; settings: time 220.0 min; procedure, shortened: as §2
[11] = tested on: THP-1; assay: Effect on ASC oligomerization in LPS/nigericin stimulated human THP-1 cells assessed as ASC specks in LPS stimulation for 3 hrs followed by pretreatment for 40 min before induced with nigericin for 40 min by ASC and DAPI staining based immunofluorescent microscopy; type: functional, cell-based; settings: time 80.0 min
Procedure, shortened: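 THP-1 cells were LPS-primed, treated with compound, then activated with nigericin. Endogenous ASC was visualized by immunofluorescence microscopy. The proportion of cells with ASC specks was counted, with NLRP3 KO THP-1 cells as comparison.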

[12] = biological target: NACHT, LRR and PYD domains-containing protein 3 (Homo sapiens) (UniProt Q96P20); assay: Inhibition of NLRP3 in human THP-1cells assessed as increase in thermal stability at 100 uM by cellular thermal shift assay
[13] = biological target: NACHT, LRR and PYD domains-containing protein 3 (Homo sapiens) (UniProt Q96P20); assay: Inhibition of NLRP3 in human THP-1cells assessed as increase in thermal stability at 0.5 to 5 uM at 57 deg C measured by cellular thermal shift assay; settings: dose 0.5-5 µM
[14] = AUC (0 to t) in Sprague-Dawley rat at 10 mg/kg, po measured up to 24 hrs by LC-MS/MS analysis; type: ADME, organism-based; design: route oral, dose 10 mg/kg, time <=24; settings: in vivo
Procedure, shortened: (§3)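 Single doses given intravenously (10 mg/kg) or orally (10, 30, 90 mg/kg); plasma levels quantified by LC/MS/MS at multiple time points. Parameters reported as mean values: AUC0–t, CL, Cmax, T1/2, Tmax, and %F based on AUC.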

[15] = AUC (0 to t) in Sprague-Dawley rat at 30 mg/kg, po measured up to 24 hrs by LC-MS/MS analysis; type: ADME, organism-based; design: route oral, dose 30 mg/kg, time <=24; settings: in vivo; procedure, shortened: as §3
[16] = AUC (0 to t) in Sprague-Dawley rat at 90 mg/kg, po measured up to 24 hrs by LC-MS/MS analysis; type: ADME, organism-based; design: route oral, dose 90 mg/kg, time <=24; settings: in vivo; procedure, shortened: as §3
[17] = Clearance in Sprague-Dawley rat at 10 mg/kg, iv measured up to 24 hrs by LC-MS/MS analysis; type: ADME, organism-based; settings: in vivo; procedure, shortened: as §3
[18] = Cmax in Sprague-Dawley rat at 10 mg/kg, iv measured up to 24 hrs by LC-MS/MS analysis; type: ADME, organism-based; design: route intravenous, dose 10 mg/kg, time <=24; settings: in vivo; procedure, shortened: as §3
[19] = Cmax in Sprague-Dawley rat at 90 mg/kg, po measured up to 24 hrs by LC-MS/MS analysis; type: ADME, organism-based; design: route oral, dose 90 mg/kg, time <=24; settings: in vivo; procedure, shortened: as §3
[20] = Half life in Sprague-Dawley rat at 10 mg/kg, po measured up to 24 hrs by LC-MS/MS analysis; type: ADME, organism-based; settings: in vivo; procedure, shortened: as §3
[21] = Half life in Sprague-Dawley rat at 30 mg/kg, po measured up to 24 hrs by LC-MS/MS analysis; type: ADME, organism-based; settings: in vivo; procedure, shortened: as §3
[22] = Half life in Sprague-Dawley rat at 90 mg/kg, po measured up to 24 hrs by LC-MS/MS analysis; type: ADME, organism-based; settings: in vivo; procedure, shortened: as §3
[23] = Tmax in Sprague-Dawley rat at 10 mg/kg, iv measured up to 24 hrs by LC-MS/MS analysis; type: ADME, organism-based; settings: in vivo; procedure, shortened: as §3
[24] = Tmax in Sprague-Dawley rat at 10 mg/kg, po measured up to 24 hrs by LC-MS/MS analysis; type: ADME, organism-based; settings: in vivo; procedure, shortened: as §3
[25] = Tmax in Sprague-Dawley rat at 90 mg/kg, po measured up to 24 hrs by LC-MS/MS analysis; type: ADME, organism-based; settings: in vivo; procedure, shortened: as §3
[26] = Oral bioavailability in Sprague-Dawley rat at 30 mg/kg measured up to 24 hrs by LC-MS/MS analysis; type: ADME, organism-based; settings: in vivo; procedure, shortened: as §3
[27] = tested on: Spleen; assay: Downregulation of IL-1beta level in spleen of LPS treated C57BL/6J mouse at 10 mg/kg, iv measured after 6 hrs by ELISA

COc1cc(/C=C/C(=O)c2ccc(F)cc2)c(OC)cc1Br
Activity [1]: Dose-Dependent Effect
Activity [2]: Non-Toxic
Activity [3]: Dose-Dependent Effect
inhibition [4]: inactive
inhibition [5]: inactive
inhibition [6]: inactive
inhibition [7]: Dose-Dependent Effect
inhibition [8]: Dose-Dependent Effect
Activity [9]: inactive
Activity [10]: inactive
Activity [11]: Active
inhibition [12]: Active
inhibition [13]: Dose-Dependent Effect
AUCt [14]: 14.6 ng·h/mL
AUC(0-t) at 24 h [15]: 15.8 ng·h/mL
AUC(0-t) at 24 h [16]: 23.5 ng·h/mL
CL [17]: 2229.2 mL/min/kg
Cmax [18]: 82 ng/mL
Cmax [19]: 13.6 ng/mL
half-life [20]: 7.43 h
half-life [21]: 7.92 h
half-life [22]: 6.08 h
Tmax [23]: 6.6 min
Tmax [24]: 2.11 h
Tmax [25]: 4.21 h
bioavailability [26]: 4.99%
Activity [27]: Active
